ChEMBL document CHEMBL1138747, “Synthesis and structure--activity relationship in a class of indolebutylpiperazines as dual 5-HT(1A) receptor agonists and serotonin reuptake inhibitors” (J Med Chem, 2004)

Legend:
D(2) dopamine receptor = D(2) dopamine receptor (Rattus norvegicus, UniProt P61169); assay: Displacement of [3H]spiperone from dopamine D2 receptor of rat striatal membranes; type: cell membranes, Membrane
Summary of the method: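 IC50 from 5–10 compound concentrations, each in triplicate, taken as the concentration (nM) giving 50% inhibition of specific radioligand binding.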

[1] = biological target: Sodium-dependent serotonin transporter (Rattus norvegicus, UniProt P31652); assay: Inhibition of [3H]5-HT re-uptake in rat synaptosomes; type: subcellular, Brain
[2] = biological target: T1, 5-hydroxytryptamine receptor 1A (Rattus norvegicus, UniProt P19327); assay: Inhibition of 8-OH DPAT binding to rat hydroxytryptamine 1A receptor
T1 sequence (P19327 whole entry): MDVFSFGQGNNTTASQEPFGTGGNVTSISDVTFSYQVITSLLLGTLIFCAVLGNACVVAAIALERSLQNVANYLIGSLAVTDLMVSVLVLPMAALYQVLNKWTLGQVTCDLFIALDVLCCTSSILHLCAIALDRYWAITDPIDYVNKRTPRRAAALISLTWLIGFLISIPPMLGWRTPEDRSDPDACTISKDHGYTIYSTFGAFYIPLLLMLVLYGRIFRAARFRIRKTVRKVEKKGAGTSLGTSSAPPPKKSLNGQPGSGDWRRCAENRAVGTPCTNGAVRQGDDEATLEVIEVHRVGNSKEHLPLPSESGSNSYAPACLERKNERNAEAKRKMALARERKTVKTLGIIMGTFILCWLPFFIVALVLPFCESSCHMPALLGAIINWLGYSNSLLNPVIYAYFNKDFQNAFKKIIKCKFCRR

Rattus norvegicus [3] = assay: Dose required to inhibit ultrasonic vocalisation on peroral administered; type: functional; settings: po, read-out: ID50 (the source's name)
Summary of the method: (§1)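 Rat ultrasonic vocalization test. In a priming session, up to 10 grid-floor shocks were given (1.8 mA, 0.3 s, 20 s apart). Rats not vocalizing on three consecutive trials were excluded. Next day, rats were tested 2 h after dosing: five shocks, then vocalization duration recorded over 3 min. ID50 (dose for half-maximal inhibition) came from dose–response curves.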

Rattus norvegicus [4] = assay: Dose required to inhibit ultrasonic vocalisation on subcutaneous administered; type: functional; settings: sc, read-out: ID50 (the source's name); summary of the method: as §1

Chain of D(2) dopamine receptor (P61169 whole entry): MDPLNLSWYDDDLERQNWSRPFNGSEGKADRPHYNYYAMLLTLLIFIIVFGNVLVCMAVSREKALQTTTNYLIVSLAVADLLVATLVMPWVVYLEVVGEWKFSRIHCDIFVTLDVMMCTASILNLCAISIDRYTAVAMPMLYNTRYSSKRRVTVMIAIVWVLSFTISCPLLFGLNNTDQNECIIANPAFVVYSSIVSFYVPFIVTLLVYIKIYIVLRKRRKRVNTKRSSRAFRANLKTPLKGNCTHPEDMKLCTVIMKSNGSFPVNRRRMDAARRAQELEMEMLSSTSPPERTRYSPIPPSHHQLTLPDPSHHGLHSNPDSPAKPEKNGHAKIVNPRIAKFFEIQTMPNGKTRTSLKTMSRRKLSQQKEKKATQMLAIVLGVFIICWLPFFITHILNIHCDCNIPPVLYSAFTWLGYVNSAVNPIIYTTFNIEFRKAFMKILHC
Chain of Sodium-dependent serotonin transporter (P31652 whole entry): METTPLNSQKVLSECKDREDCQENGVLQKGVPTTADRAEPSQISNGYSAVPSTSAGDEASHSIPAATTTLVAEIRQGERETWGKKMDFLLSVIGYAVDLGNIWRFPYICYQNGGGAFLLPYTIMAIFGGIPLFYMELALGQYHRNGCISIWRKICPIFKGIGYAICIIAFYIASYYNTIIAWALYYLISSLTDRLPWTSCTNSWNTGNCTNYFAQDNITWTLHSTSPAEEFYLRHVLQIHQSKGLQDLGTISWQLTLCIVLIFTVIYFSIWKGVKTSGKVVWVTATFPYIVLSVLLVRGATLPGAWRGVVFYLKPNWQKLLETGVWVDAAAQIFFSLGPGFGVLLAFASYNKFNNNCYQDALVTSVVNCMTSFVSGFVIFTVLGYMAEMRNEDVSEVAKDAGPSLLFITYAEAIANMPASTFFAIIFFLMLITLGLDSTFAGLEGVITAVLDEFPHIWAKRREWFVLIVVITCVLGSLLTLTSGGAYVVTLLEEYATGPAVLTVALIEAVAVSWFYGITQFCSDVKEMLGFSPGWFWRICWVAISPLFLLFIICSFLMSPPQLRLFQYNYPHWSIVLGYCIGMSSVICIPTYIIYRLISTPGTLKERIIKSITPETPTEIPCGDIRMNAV

| SMILES | IC50 (D(2) dopamine receptor) [nM] | IC50 [1] [nM] | IC50 [2] [nM] | ED50 (Rattus norvegicus [3]) [mg/kg] | ED50 (Rattus norvegicus [4]) [mg/kg] |
| --- | --- | --- | --- | --- | --- |
| N#Cc1ccc2[nH]cc(CCCCN3CCN(c4ccc5c(c4)CC(C(N)=O)O5)CC3)c2c1 (centres undefined) | 1400 | 3.1 | 3.2 | – | – |
| N#Cc1ccc2[nH]cc(CCCCN3CCN(c4ccc5occc5c4)CC3)c2c1 | 8 | 3.9 | 8.7 | – | – |
| N#Cc1ccc2[nH]cc(CCCCN3CCN(c4ccc5sc(C(N)=O)cc5c4)CC3)c2c1 | – | 0.3 | 3.1 | – | – |
| N#Cc1ccc(N2CCN(CCCCc3c[nH]c4ccc(F)cc34)CC2)cc1 | > 100 | 2 | 40 | – | – |
| N#Cc1cc2cc(N3CCN(CCCCc4c[nH]c5ccc(F)cc45)CC3)ccc2o1 | > 100 | 3 | 5 | – | – |
| CCOCCOCCOc1cccc(N2CCN(CCCCc3c[nH]c4ccc(C#N)cc34)CC2)c1C#N | 28 | 3.2 | 2 | – | – |
| Fc1ccc2[nH]cc(CCCCN3CCN(c4ccc5c(c4)OCCO5)CC3)c2c1 | 130 | 1 | 5 | – | – |
| N#Cc1ccc2[nH]cc(CCCCN3CCN(c4ccc(C(N)=O)cc4)CC3)c2c1 | > 270 | 0.6 | 118 | – | – |
| N#Cc1ccc2[nH]cc(CCCCN3CCN(c4ccc(F)cc4)CC3)c2c1 | 4.2 | 1 | – | 7 | 3 |
| Fc1ccc2[nH]cc(CCCCN3CCN(c4ccc5c(c4)OCO5)CC3)c2c1 | < 100 | 1 | 4 | – | – |
| N#Cc1ccc2[nH]cc(CCCCN3CCN(c4ccc5c(c4)OCO5)CC3)c2c1 | 4.9 | 0.6 | 0.7 | 4 | 1 |
| O=C(O)c1ccc2[nH]cc(CCCCN3CCN(c4ccc5c(c4)OCCO5)CC3)c2c1 | > 100 | – | 4 | – | – |
| N#Cc1ccc2[nH]cc(CCCCN3CCN(c4cccc5oc(C(N)=O)cc45)CC3)c2c1 | 6.6 | 8.5 | 1.4 | – | – |
| N#Cc1ccc2[nH]cc(CCCCN3CCN(c4ccccc4)CC3)c2c1 | 3.8 | 1 | 400 | – | – |
| N#Cc1ccc2[nH]cc(CCCCN3CCN(c4cc(F)c(C#N)c(F)c4)CC3)c2c1 | – | 5.4 | 36 | – | – |
| N#Cc1ccc2[nH]cc(CCCCN3CCN(c4ccc5c(c4)OCCO5)CC3)c2c1 | 5.6 | 0.4 | 1 | – | – |
| COc1ccc(N2CCN(CCCCc3c[nH]c4ccc(C#N)cc34)CC2)cc1 | 46 | 0.5 | 1 | – | – |
| N#Cc1ccc2[nH]cc(CCCCN3CCN(c4c(C#N)cccc4C#N)CC3)c2c1 | < 100 | 2 | 40 | – | – |
| O=c1ccc2cc(N3CCN(CCCCc4c[nH]c5ccc(F)cc45)CC3)ccc2o1 | > 100 | 0.9 | 0.7 | – | – |
| NC(=O)c1cc2cc(N3CCN(CCCCc4c[nH]c5ccc(F)cc45)CC3)ccc2o1 | > 100 | 0.3 | 3 | – | – |
| Clc1ccc2[nH]cc(CCCCN3CCN(c4ccc5c(c4)OCCO5)CC3)c2c1 | > 100 | 20 | 40 | – | – |
| Oc1ccc2[nH]cc(CCCCN3CCN(c4ccc5c(c4)OCCO5)CC3)c2c1 | 77 | 0.5 | 0.2 | – | – |
| c1ccc2c(CCCCN3CCN(c4ccc5c(c4)OCCO5)CC3)c[nH]c2c1 | > 100 | 10 | 8 | – | – |
| N#Cc1ccc2[nH]cc(CCCCN3CCN(c4ccc(C#N)c(C#N)c4)CC3)c2c1 | – | 2 | 12 | – | – |
| N#Cc1ccc2[nH]cc(CCCCN3CCN(c4ccc5[nH]c(C(N)=O)cc5c4)CC3)c2c1 | 140 | 2 | 14 | – | – |
| COc1ccccc1N1CCN(CCCCc2c[nH]c3ccc(C#N)cc23)CC1 | 0.7 | 3 | 1 | – | – |
| COc1cccc(N2CCN(CCCCc3c[nH]c4ccc(C#N)cc34)CC2)c1C#N | 1.4 | 3.9 | 5.6 | – | – |

The next lines start with results.

| IC50 (D(2) dopamine receptor) [nM] | IC50 [1] [nM] | IC50 [2] [nM] | SMILES | ED50 (Rattus norvegicus [3]) [mg/kg] | ED50 (Rattus norvegicus [4]) [mg/kg] |
| --- | --- | --- | --- | --- | --- |
| 40 | 0.3 | 60 | COc1ccc(N2CCN(CCCCc3c[nH]c4ccc(C#N)cc34)CC2)cc1OC | – | – |
| > 630 | 1 | 0.4 | N#Cc1ccc2[nH]cc(CCCCN3CCN(c4ccc5oc(C#N)cc5c4)CC3)c2c1 | – | – |
| 13 | 1 | 4 | N#Cc1ccc2[nH]cc(CCCCN3CCN(c4ccc5c(c4)CCO5)CC3)c2c1 | – | – |
| 9.4 | 5 | 0.4 | O/N=C/c1ccc2[nH]cc(CCCCN3CCN(c4ccc5c(c4)OCCO5)CC3)c2c1 | – | – |
| < 100 | 1 | 0.7 | O=Cc1ccc2[nH]cc(CCCCN3CCN(c4ccc5c(c4)OCCO5)CC3)c2c1 | – | – |
| 6 | 4.1 | 8 | COc1cc(C#N)ccc1N1CCN(CCCCc2c[nH]c3ccc(C#N)cc23)CC1 | – | – |
| 220 | 5.5 | 3.3 | N#Cc1ccc2[nH]cc(CCCCN3CCN(c4ccc5occc5c4C(N)=O)CC3)c2c1 | – | – |
| 255 | 1.3 | 1.1 | N#Cc1ccc(N2CCN(CCCCc3c[nH]c4ccc(C#N)cc34)CC2)cc1 | 14 | – |
| 35 | 0.5 | 6 | N#Cc1ccc2[nH]cc(CCCCN3CCN(c4ccc(O)cc4)CC3)c2c1 | – | – |
| – | 100 | – | COc1ccc2[nH]cc(CCCCN3CCN(c4ccc5c(c4)OCCO5)CC3)c2c1 | – | – |
| < 42 | 0.9 | 5 | N#Cc1ccc2[nH]cc(CCCCN3CCN(c4ccc5c(c4)CCCO5)CC3)c2c1 | – | – |
| 39 | 2.6 | 1.9 | N#Cc1ccc2[nH]cc(CCCCN3CCN(c4cccc5cc(C(N)=O)oc45)CC3)c2c1 | – | – |
| < 100 | 50 | 0.6 | COC(=O)c1ccc2[nH]cc(CCCCN3CCN(c4ccc5c(c4)OCCO5)CC3)c2c1 | – | – |
| 31 | 3.1 | 2 | N#Cc1ccc2[nH]cc(CCCCN3CCN(c4ccc5nsnc5c4)CC3)c2c1 | – | 3 |
| 740 | 0.7 | 0.1 | N#Cc1ccc2[nH]cc(CCCCN3CCN(c4ccc5oc(=O)ccc5c4)CC3)c2c1 | 4 | 0.5 |
| 47 | 16 | 6.4 | N#Cc1ccc2[nH]cc(CCCCN3CCN(c4ccccc4C(N)=O)CC3)c2c1 | – | – |
| 5.7 | 2.4 | 1.6 | N#Cc1ccc2[nH]cc(CCCCN3CCN(c4ccc5[nH]ccc5c4)CC3)c2c1 | – | – |
| 1.4 | 1.5 | 1 | N#Cc1ccc2[nH]cc(CCCCN3CCN(c4cccc5nsnc45)CC3)c2c1 | – | – |
| 43 | 0.8 | 400 | N#Cc1ccc2[nH]cc(CCCCN3CCN(c4ccc(O)c(C#N)c4)CC3)c2c1 | – | – |
| – | 60 | – | NC(=O)c1ccc2[nH]cc(CCCCN3CCN(c4ccc5c(c4)OCCO5)CC3)c2c1 | – | – |
| – | 3.4 | 14 | COc1cc(N2CCN(CCCCc3c[nH]c4ccc(C#N)cc34)CC2)ccc1C#N | – | – |
| – | 6.8 | 30 | COc1ccc(Cl)cc1N1CCN(CCCCc2c[nH]c3ccc(C#N)cc23)CC1 | – | – |
